Reference: ChEMBL document CHEMBL1773058, “Synthesis of 4β-carbamoyl epipodophyllotoxins as potential antitumour agents” (2011)
Activity calls are given as the source filed them. The rule behind the calls is not given here.

Key:
[1] = system: MCF7; test: Growth inhibition of human MCF7 cells after 48 hrs by sulforhodamine B assay; format: functional; conditions: MCF7, 48 h
How it was run: (§1)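 Cells grown in RPMI-1640 (2 mM glutamine, pH 7.4, 10% FCS, penicillin/streptomycin) at 37 °C, 5% CO2. Subconfluent cells trypsinised, used at >97% viability (trypan blue), plated and grown 24 h, then exposed to test materials 48 h in triplicate. Fixed with TCA at 4 °C for 1 h, stained 30 min with 0.4% SRB in 1% acetic acid, dye solubilised in 10 mM Tris pH 10.4, OD read at 540 nm. GI50 reported.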

[2] = system: PC-3; test: Growth inhibition of human PC3 cells after 48 hrs by sulforhodamine B assay; format: functional; conditions: PC-3, 48 h; how it was run: as §1
[3] = system: ZR-75-1; test: Growth inhibition of human ZR-75-1 cells after 48 hrs by sulforhodamine B assay; format: functional; conditions: ZR-75-1, 48 h; how it was run: as §1
[4] = system: A549; test: Growth inhibition of human A549 cells after 48 hrs by sulforhodamine B assay; format: functional; conditions: A549, 48 h; how it was run: as §1
[5] = system: HOP-62; test: Growth inhibition of human HOP62 cells after 48 hrs by sulforhodamine B assay; format: functional; conditions: HOP-62, 48 h; how it was run: as §1
[6] = system: COLO 205; test: Growth inhibition of human COLO205 cells after 48 hrs by sulforhodamine B assay; format: functional; conditions: COLO 205, 48 h; how it was run: as §1
[7] = system: A2780; test: Growth inhibition of human A2780 cells after 48 hrs by sulforhodamine B assay; format: functional; conditions: A2780, 48 h; how it was run: as §1
[8] = Growth inhibition of human DWD cells after 48 hrs by sulforhodamine B assay; format: functional; how it was run: as §1
[9] = system: KB; test: Growth inhibition of human KB cells after 48 hrs by sulforhodamine B assay; format: functional; how it was run: as §1
[10] = system: SiHa; test: Growth inhibition of human SiHa cells after 48 hrs by sulforhodamine B assay; format: functional; how it was run: as §1
[11] = Growth inhibition of human Gurav cells after 48 hrs by sulforhodamine B assay; format: functional; how it was run: as §1
[12] = molecular target: DNA topoisomerase 2-alpha (Homo sapiens) (UniProt P11388); test: Inhibition of topoisomerase 2 assessed as inhibition of relaxation of supercoiled pBR322 plasmid DNA at 10 uM to 1 mM by ethidium bromide staining
How it was run: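 Topo II relaxation reaction stopped with 10% SDS, then proteinase K treatment and extraction with chloroform/isoamyl alcohol (24:1). Products resolved on 1% agarose gel in TAE (40 mM Tris-acetate pH 8.0, 1 mM EDTA) and stained with 0.5 µg/ml ethidium bromide.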

Chain of DNA topoisomerase 2-alpha (Homo sapiens) (P11388 whole entry): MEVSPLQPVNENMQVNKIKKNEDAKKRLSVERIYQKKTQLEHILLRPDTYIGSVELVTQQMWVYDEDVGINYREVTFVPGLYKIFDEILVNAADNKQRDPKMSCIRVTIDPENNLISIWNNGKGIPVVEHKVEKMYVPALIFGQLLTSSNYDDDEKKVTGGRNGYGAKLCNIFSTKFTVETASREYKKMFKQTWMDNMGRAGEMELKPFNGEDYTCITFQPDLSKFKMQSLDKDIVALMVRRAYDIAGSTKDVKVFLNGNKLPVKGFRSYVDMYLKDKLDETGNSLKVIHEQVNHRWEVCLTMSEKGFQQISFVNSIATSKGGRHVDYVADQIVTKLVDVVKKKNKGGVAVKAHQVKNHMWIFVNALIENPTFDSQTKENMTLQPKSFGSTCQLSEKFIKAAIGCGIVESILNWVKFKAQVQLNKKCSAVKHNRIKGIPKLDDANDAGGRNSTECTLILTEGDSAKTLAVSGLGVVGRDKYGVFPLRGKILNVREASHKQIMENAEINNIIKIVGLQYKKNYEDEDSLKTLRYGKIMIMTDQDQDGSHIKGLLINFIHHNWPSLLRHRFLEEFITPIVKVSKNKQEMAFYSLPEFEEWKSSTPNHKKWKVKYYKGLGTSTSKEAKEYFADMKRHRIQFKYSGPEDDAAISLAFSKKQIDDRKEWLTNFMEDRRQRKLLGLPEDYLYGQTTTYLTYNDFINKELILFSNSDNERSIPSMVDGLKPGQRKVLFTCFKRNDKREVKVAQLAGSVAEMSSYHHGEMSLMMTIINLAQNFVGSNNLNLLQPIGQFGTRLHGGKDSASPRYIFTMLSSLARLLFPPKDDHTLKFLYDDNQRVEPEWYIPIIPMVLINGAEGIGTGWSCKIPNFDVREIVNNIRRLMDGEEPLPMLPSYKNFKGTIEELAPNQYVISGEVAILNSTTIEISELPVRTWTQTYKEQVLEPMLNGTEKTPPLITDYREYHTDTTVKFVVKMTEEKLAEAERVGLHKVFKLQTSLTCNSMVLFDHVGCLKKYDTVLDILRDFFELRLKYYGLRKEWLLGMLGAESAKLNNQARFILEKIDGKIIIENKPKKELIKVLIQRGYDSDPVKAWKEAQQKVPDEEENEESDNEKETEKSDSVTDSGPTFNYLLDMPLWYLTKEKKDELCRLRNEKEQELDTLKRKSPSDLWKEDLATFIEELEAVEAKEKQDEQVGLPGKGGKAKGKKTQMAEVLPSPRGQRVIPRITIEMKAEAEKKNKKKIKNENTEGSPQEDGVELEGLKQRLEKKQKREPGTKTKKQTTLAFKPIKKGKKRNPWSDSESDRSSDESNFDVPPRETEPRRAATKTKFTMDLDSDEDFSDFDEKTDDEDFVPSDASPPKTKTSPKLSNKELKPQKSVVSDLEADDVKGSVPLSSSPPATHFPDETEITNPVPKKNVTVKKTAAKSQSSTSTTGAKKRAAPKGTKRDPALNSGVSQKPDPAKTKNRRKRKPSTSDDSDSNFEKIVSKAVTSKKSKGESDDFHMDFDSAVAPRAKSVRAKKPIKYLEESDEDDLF

Row | SMILES | GI50 [1] | GI50 [2] | GI50 [3] | GI50 [4] | GI50 [5] | GI50 [6] | GI50 [7] | GI50 [8] | GI50 [9] | GI50 [10] | GI50 [11] | inhibition [12]
1 | COc1cc([C@@H]2c3cc4c(cc3[C@@H](O[C@@H]3O[C@@H]5CO[C@@H](C)O[C@H]5[C@H](O)[C@H]3O)[C@H]3COC(=O)[C@H]23)OCO4)cc(OC)c1O [ETOPOSIDE] | 2.1 µM | 2.6 µM | 0.2 µM | 3.08 µM | 0.8 µM | 0.13 µM | 1.3 µM | 0.6 µM | 0.3 µM | 3.1 µM | 0.5 µM | 
2 | COc1cc([C@@H]2c3cc4c(cc3[C@@H](OC(=O)N3CCOCC3)[C@H]3COC(=O)[C@H]23)OCO4)cc(OC)c1OC | 0.16 µM | 0.16 µM | 0.14 µM | < 0.1 µM | 0.13 µM | 2.7 µM | 0.13 µM | < 0.1 µM | 0.12 µM | 1.4 µM | 0.14 µM | Active
3 | COc1cc([C@@H]2c3cc4c(cc3[C@@H](OC(=O)NCc3ccc(C(F)(F)F)cc3)[C@H]3COC(=O)[C@H]23)OCO4)cc(OC)c1OC | 0.18 µM | 2.1 µM | 0.16 µM | < 0.1 µM | 2.3 µM | 0.15 µM | 0.18 µM | 2 µM | 0.18 µM | 2 µM | 0.19 µM | 
4 | COc1cc([C@@H]2c3cc4c(cc3[C@@H](OC(=O)N(C)C)[C@H]3COC(=O)[C@H]23)OCO4)cc(OC)c1OC | 0.16 µM | 0.15 µM | 0.12 µM | < 0.1 µM | 0.13 µM | 2.1 µM | 0.18 µM | < 0.1 µM | 0.18 µM | 2.1 µM | 0.17 µM | 
5 | COc1cc([C@@H]2c3cc4c(cc3[C@@H](OC(=O)NCCN(C)C)[C@H]3COC(=O)[C@H]23)OCO4)cc(OC)c1OC | 0.11 µM | 0.15 µM | < 0.1 µM | < 0.1 µM | 0.12 µM | 2.1 µM | 0.12 µM | < 0.1 µM | 0.16 µM | 2.1 µM | 0.15 µM | 
6 | COCCNC(=O)O[C@@H]1c2cc3c(cc2[C@@H](c2cc(OC)c(OC)c(OC)c2)[C@H]2C(=O)OC[C@@H]21)OCO3 | 0.15 µM | 0.16 µM | < 0.1 µM | < 0.1 µM | 0.12 µM | 2.2 µM | 0.15 µM | < 0.1 µM | 0.15 µM | 2.4 µM | 0.14 µM | 
